Measurements as given in ChEMBL document CHEMBL4145525, “Machine learning prioritizes synthesis of primaquine ureidoamides with high antimalarial activity and attenuated cytotoxicity” (Eur J Med Chem, 2018).

Key:
[1] = test system: Plasmodium falciparum; test: Antiplasmodial activity against erythrocytic stage of Plasmodium falciparum NF54 assessed as reduction in [3H]hypoxanthine incorporation after 48 hrs by liquid scintillation counting method; format: functional, organism-based
How it was run: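 Asexual blood-stage NF54 grown in hypoxanthine-free RPMI 1640 with HEPES, NaHCO3, neomycin and Albumax, using washed human A+ erythrocytes at 2.5% hematocrit and 0.3% parasitemia. Compounds were made as 10 mg/ml DMSO stocks and run as eleven 3-fold dilutions, 100 to 0.002 µg/ml. Incubation at 37 °C in 4% CO2, 3% O2, 93% N2. After 48 h, 0.5 µCi 3H-hypoxanthine was added for a further 24 h, then harvested and scintillation counted. IC50 by linear interpolation of sigmoidal curves; averages of 2–3 independent experiments.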

[2] = test system: L6; test: Cytotoxicity against rat L6 cells assessed as reduction in cell viability after 70 hrs by Alamar blue assay; format: cell-based; details: L6, 70 h
How it was run: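 L6 rat skeletal myoblasts were plated at 4000 cells/well in RPMI 1640 with L-glutamine and 10% FBS. Eleven 3-fold drug dilutions, 100 to 0.002 µg/ml. After 70 h, Alamar Blue was added for 2 h and fluorescence read (ex 536 nm, em 588 nm). IC50 by linear interpolation from sigmoid dose-inhibition curves.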

[3] = Selectivity index, ratio of IC50 for rat L6 cells to IC50 for erythrocytic stage of Plasmodium falciparum NF54; format: toxicity; details: read-out: Ratio IC50
How it was run: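 Ratio of the L6 cytotoxicity IC50 to the IC50 against P. falciparum NF54.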

[4] = test system: HL-60; test: Cytotoxicity against human HL60 cells assessed as growth inhibition after 72 hrs by MTT assay; format: cell-based; details: HL-60, 72 h
[5] = test system: CAPAN-1; test: Cytotoxicity against human Capan1 cells assessed as growth inhibition after 72 hrs by MTT assay; format: cell-based; details: CAPAN-1, 72 h
How it was run: (§1)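 Cells cultured in DMEM or RPMI-1640 with 10% FBS, 2 mM L-glutamine and antibiotics at 37 °C, 5% CO2. Seeded at 2×10^4–4×10^4 cells/well and attached for 24 h before five serial 10-fold compound dilutions, final DMSO <0.2%. MTT at 72 h. IC50 interpolated between the two concentrations flanking 50% growth inhibition; single experiment.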

[6] = test system: NCI-H460; test: Cytotoxicity against human NCI-H460 cells assessed as growth inhibition after 72 hrs by MTT assay; format: cell-based; details: NCI-H460, 72 h
How it was run: (§2)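 Monolayers grown in DMEM or RPMI-1640 with 10% FBS, 2 mM L-glutamine and penicillin/streptomycin at 37 °C, 5% CO2. Seeded at 2×10^4–4×10^4 cells/well and attached for 24 h. Five serial 10-fold dilutions added, final DMSO <0.2%. MTT read-out at 72 h; percentage growth calculated. IC50 by linear interpolation between concentrations bracketing 50% growth; at least two biological replicates.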

[7] = test system: SW-620; test: Cytotoxicity against human SW620 cells assessed as growth inhibition after 72 hrs by MTT assay; format: cell-based; details: SW-620, 72 h; how it was run: as §2
[8] = test system: MCF7; test: Cytotoxicity against human MCF7 cells assessed as growth inhibition after 72 hrs by MTT assay; format: cell-based; details: MCF7, 72 h; how it was run: as §2
[9] = test system: K562; test: Cytotoxicity against human K562 cells assessed as growth inhibition after 72 hrs by MTT assay; format: cell-based; details: K562, 72 h
[10] = test system: HCT-116; test: Cytotoxicity against human HCT116 cells assessed as growth inhibition after 72 hrs by MTT assay; format: cell-based; details: HCT-116, 72 h; how it was run: as §1

Row | SMILES | IC50 [1] | IC50 [2] | selectivity ratio [3] | other results
1 | COc1cc(NC(C)CCCNC(=O)NNC(=O)NCCCO)c2ncccc2c1 (stereo unspecified) | 58.8 µM | – | – | –
2 | COc1cc(NC(C)CCCNC(=O)NNC(=O)NCCCCCO)c2ncccc2c1 (stereo unspecified) | 43.7 µM | – | – | –
3 | COc1cc(NC(C)CCCNC(=O)NNC(=O)N(CCO)CCO)c2ncccc2c1 (stereo unspecified) | 41.4 µM | 178 µM | 4.3 | –
4 | COc1cc(NC(C)CCCNC(=O)NNC(=O)NC(CO)(CO)CO)c2ncccc2c1 (stereo unspecified) | 66.7 µM | – | – | –
5 | COc1cc(NC(C)CCCNC(=O)Nc2ccc(Cl)c(C(F)(F)F)c2)c2ncccc2c1 (stereo unspecified) | 17.1 µM | – | – | –
6 | COc1cc(NC(C)CCCNC(=O)NNC(=O)Nc2ccc(Cl)cc2)c2ncccc2c1 (stereo unspecified) | 17.8 µM | 91.9 µM | 5.2 | –
7 | COc1cc(NC(C)CCCNC(=O)NNC(=O)Nc2ccc(Br)cc2)c2ncccc2c1 (stereo unspecified) | 17.8 µM | 38.7 µM | 2.2 | –
8 | COc1cc(NC(C)CCCNC(=O)NNC(=O)/C=C/c2cccc(C(F)(F)F)c2)c2ncccc2c1 (stereo unspecified) | > 19.4 µM | 10.6 µM | < 0.5 | –
9 | COc1cc(NC(C)CCCNC(=O)NNC(=O)NCCc2ccccc2)c2ncccc2c1 (stereo unspecified) | 27.1 µM | – | – | –
10 | COc1cc(NC(C)CCCNC(=O)NNC(=O)/C(C)=C/c2ccccc2)c2ncccc2c1 (stereo unspecified) | 22.9 µM | 36.5 µM | 1.6 | –
11 | COc1cc(NC(C)CCCNC(=O)/C(C)=C/c2ccccc2)c2ncccc2c1 (stereo unspecified) | > 24.8 µM | > 250 µM | – | –
12 | COc1cc(NC(C)CCCNC(=O)NNC(=O)/C=C/c2cc(C(F)(F)F)cc(C(F)(F)F)c2)c2ncccc2c1 (stereo unspecified) | > 17.1 µM | > 170 µM | – | –
13 | COc1cc(NC(C)CCCNC(=O)NNC(=O)/C=C/c2ccc3c(c2)OCO3)c2ncccc2c1 (stereo unspecified) | 20.4 µM | 15.5 µM | 0.8 | –
14 | COc1cc(NC(C)CCCNC(=O)NNC(=O)/C=C/c2ccccc2)c2ncccc2c1 (stereo unspecified) | 17.2 µM | 13.9 µM | 0.8 | –
15 | COc1cc(NC(C)CCCNC(=O)NNC(=O)/C=C/c2ccc(OC)c(OC)c2)c2ncccc2c1 (stereo unspecified) | > 19.7 µM | 37 µM | < 1.9 | –
16 | COc1cc(NC(C)CCCNC(=O)NNC(=O)NOCc2ccccc2)c2ncccc2c1 (stereo unspecified) | 20.8 µM | – | – | –
17 | COc1cc(NC(C)CCCNC(=O)NNC(=O)NC2CCCC2)c2ncccc2c1 (stereo unspecified) | 75.4 µM | – | – | –
18 | COc1cc(NC(C)CCCNC(=O)NNC(=O)NCc2ccccc2)c2ncccc2c1 (stereo unspecified) | > 111 µM | – | – | –
19 | COc1cc(NC(C)CCCNC(=O)NNC(=O)/C=C/c2ccccc2F)c2ncccc2c1 (stereo unspecified) | > 21.4 µM | 25.1 µM | < 1.2 | –
20 | COc1ccc(/C=C/C(=O)NNC(=O)NCCCC(C)Nc2cc(OC)cc3cccnc23)cc1 (stereo unspecified) | 22.2 µM | 3.6 µM | 0.2 | –
21 | COc1cc(NC(C)CCCNC(=O)/C=C/c2ccc3c(c2)OCO3)c2ncccc2c1 (stereo unspecified) | 22.1 µM | 29 µM | 1.3 | –
22 | COc1cc(NC(C)CCCNC(=O)NNC(=O)NC2CCCCC2)c2ncccc2c1 (stereo unspecified) | 46.3 µM | – | – | –
23 | COc1cc(NC(C)CCCNC(=O)NNC(=O)/C=C/c2ccc(C(F)(F)F)cc2)c2ncccc2c1 (stereo unspecified) | > 19.4 µM | 28.3 µM | < 1.5 | –
24 | COc1cc(NC(C)CCCNC(=O)NNC(=O)/C=C/c2ccc(Cl)cc2)c2ncccc2c1 (stereo unspecified) | 24.2 µM | 7.3 µM | 0.3 | –
25 | COc1cc(NC(C)CCCNC(=O)NC2CCCCC2)c2ncccc2c1 (stereo unspecified) | 42.1 µM | – | – | –
26 | COc1cc(NC(C)CCCNC(=O)NC2CCCC2)c2ncccc2c1 (stereo unspecified) | 65.9 µM | – | – | –
27 | COc1cc(NC(C)CCCNC(=O)NCc2ccncc2)c2ncccc2c1 (stereo unspecified) | 47.3 µM | – | – | –
28 | COc1cc(NC(C)CCCNC(=O)NCCO)c2ncccc2c1 (stereo unspecified) | 27.4 µM | – | – | –
29 | COc1cc(NC(C)CCCNC(=O)NCCCO)c2ncccc2c1 (stereo unspecified) | 52.4 µM | – | – | –

These reach a lower IC50 [1]. Values come first.

Row | IC50 [1] | SMILES | IC50 [2] | selectivity ratio [3] | other results
30 | 6.4 µM | COc1cc(NC(C)CCCNC(=O)NCCCC(C)Nc2cc(OC)cc3cccnc23)c2ncccc2c1 (stereo unspecified) | > 180 µM | > 28.1 | –
31 | 12.4 µM | COc1ccc(/C=C/C(=O)NCCCC(C)Nc2cc(OC)cc3cccnc23)cc1 (stereo unspecified) | > 240 µM | > 19.4 | –
32 | 15.1 µM | COc1cc(NC(C)CCCNC(=O)/C=C/c2ccccc2)c2ncccc2c1 (stereo unspecified) | 18.5 µM | 1.2 | –
33 | 13.7 µM | COc1cc(NC(C)CCCNC(=O)/C=C/c2ccc(Cl)cc2)c2ncccc2c1 (stereo unspecified) | 16.8 µM | 1.2 | –
34 | 5.6 µM | COc1ccc(/C(=N/NC(=O)NNC(=O)NCCCC(C)Nc2cc(OC)cc3cccnc23)c2ccccc2)cc1 (stereo unspecified) | 16 µM | 2.9 | –
35 | 10 µM | COc1cc(NC(C)CCCNC(=O)NNC(=O)N(C)C(c2ccccc2)c2ccccc2)c2ncccc2c1 (stereo unspecified) | 10.4 µM | 1 | –
36 | 7.5 µM | COc1cc(NC(C)CCCNC(=O)NNC(=O)NC(c2ccccc2)c2ccc(Cl)cc2)c2ncccc2c1 (stereo unspecified) | 8.4 µM | 1.1 | –
37 | 3.7 µM | COc1cc(NC(C)CCCNC(=O)NNC(=O)NCCCC(C)Nc2cc(OC)cc3cccnc23)c2ncccc2c1 (stereo unspecified) | 76.6 µM | 20.7 | –
38 | 15.2 µM | COc1cc(NC(C)CCCNC(=O)NNC(=O)Nc2ccc(Cl)c(C(F)(F)F)c2)c2ncccc2c1 (stereo unspecified) | – | – | –
39 | 4.3 µM | COc1cc(NC(C)CCCNC(=O)NC(c2ccccc2)c2ccc(Cl)cc2)c2ncccc2c1 (stereo unspecified) | 140 µM | 32.6 | –
40 | 4.1 µM | COc1ccc(/C(=N/NC(=O)NCCCC(C)Nc2cc(OC)cc3cccnc23)c2ccccc2)cc1 (stereo unspecified) | > 195 µM | > 47.6 | –
41 | 1.5 µM | COc1cc(NC(C)CCCNC(=O)NCCNC(c2ccccc2)(c2ccccc2)c2ccccc2)c2ncccc2c1 (stereo unspecified) | > 171 µM | > 114 | –
42 | 11.9 µM | COc1cc(NC(C)CCCNC(=O)Nc2cc(C(F)(F)F)cc(C(F)(F)F)c2)c2ncccc2c1 (stereo unspecified) | 14.9 µM | 1.3 | –
43 | 10.3 µM | COc1cc(NC(C)CCCNC(=O)NNC(=O)Nc2ccc(C(F)(F)F)cc2)c2ncccc2c1 (stereo unspecified) | 14.9 µM | 1.4 | –
44 | 14.9 µM | COc1cc(NC(C)CCCNC(=O)NNC(=O)Nc2cccc(Cl)c2)c2ncccc2c1 (stereo unspecified) | 58.6 µM | 3.9 | –
45 | 11.8 µM | COc1cc(NC(C)CCCNC(=O)NNC(=O)Nc2cccc(C(F)(F)F)c2)c2ncccc2c1 (stereo unspecified) | 32.1 µM | 2.7 | –
46 | 4.5 µM | COc1cc(NC(C)CCCNC(=O)NNC(=O)/C=C/c2cc(OC)c(OC)c(OC)c2)c2ncccc2c1 (stereo unspecified) | 138 µM | 30.7 | –
47 | 11.3 µM | COc1cc(NC(C)CCCNC(=O)/C=C/c2cc(C(F)(F)F)cc(C(F)(F)F)c2)c2ncccc2c1 (stereo unspecified) | 158 µM | 14 | –
48 | 11.9 µM | COc1cc(NC(C)CCCNC(=O)/C=C/c2ccc(OC)c(OC)c2)c2ncccc2c1 (stereo unspecified) | > 220 µM | > 18.5 | –
49 | 15.6 µM | COc1cc(NC(C)CCCNC(=O)/C=C/c2cccc(C(F)(F)F)c2)c2ncccc2c1 (stereo unspecified) | 16.2 µM | 1 | –
50 | 10.3 µM | COc1cc(NC(C)CCCNC(=O)NNC(=O)NC(c2ccccc2)c2ccccc2)c2ncccc2c1 (stereo unspecified) | – | – | –
51 | 12.9 µM | COc1cc(NC(C)CCCNC(=O)/C=C/c2ccc(C(F)(F)F)cc2)c2ncccc2c1 (stereo unspecified) | 160 µM | 12.4 | –
52 | 8.1 µM | COc1cc(NC(C)CCCNC(=O)/C=C/c2cc(OC)c(OC)c(OC)c2)c2ncccc2c1 (stereo unspecified) | > 210 µM | > 25.9 | –
53 | 13.2 µM | COc1cc(NC(C)CCCNC(=O)/C=C/c2ccccc2F)c2ncccc2c1 (stereo unspecified) | 3.5 µM | 0.3 | –
54 | 3.2 µM | COc1cc(NC(C)CCCNC(=O)NC(C(=O)Nc2ccc(Br)cc2)c2ccc(Cl)cc2)c2ncccc2c1 (stereo unspecified) | 54 µM | 16.9 | IC50 [4]: > 100 µM; IC50 [5]: > 100 µM; IC50 [6]: 52 µM; IC50 [7]: 32 µM; IC50 [8]: 16 µM; IC50 [9]: > 100 µM; IC50 [10]: > 100 µM
55 | 8.1 µM | COc1cc(NC(C)CCCNC(=O)N(C2CCCCC2)C2CCCCC2)c2ncccc2c1 (stereo unspecified) | – | – | –
